Measured values from ChEMBL document CHEMBL1133013, “Structure-activity relationships and pharmacokinetic analysis for a series of potent, systemically available biphenylsulfonamide matrix metalloproteinase inhibitors” (J Med Chem, 2000).

Key:
[1] = molecular target: Matrix metalloproteinase-9 (Homo sapiens, UniProt P14780); experiment: In vitro inhibition of matrix metalloprotease-9 (MMP-9)
Matrilysin = molecular target: T1, Matrilysin (Homo sapiens, UniProt P09237); experiment: In vitro inhibition of matrix metalloprotease-7 (MMP-7)
T1 sequence (P09237 whole entry): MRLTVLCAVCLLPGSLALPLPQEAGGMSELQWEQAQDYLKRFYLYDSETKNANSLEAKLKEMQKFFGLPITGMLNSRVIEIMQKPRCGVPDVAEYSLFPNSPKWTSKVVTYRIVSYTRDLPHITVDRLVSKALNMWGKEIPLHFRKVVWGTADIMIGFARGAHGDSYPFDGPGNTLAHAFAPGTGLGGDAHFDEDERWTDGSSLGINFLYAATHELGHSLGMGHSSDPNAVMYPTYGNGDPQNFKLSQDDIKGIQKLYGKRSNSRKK

Interstitial collagenase = molecular target: T2, Interstitial collagenase (Homo sapiens, UniProt P03956); experiment: In vitro inhibition of human recombinant matrix metalloprotease-1 (MMP-1)
T2 sequence (P03956 whole entry): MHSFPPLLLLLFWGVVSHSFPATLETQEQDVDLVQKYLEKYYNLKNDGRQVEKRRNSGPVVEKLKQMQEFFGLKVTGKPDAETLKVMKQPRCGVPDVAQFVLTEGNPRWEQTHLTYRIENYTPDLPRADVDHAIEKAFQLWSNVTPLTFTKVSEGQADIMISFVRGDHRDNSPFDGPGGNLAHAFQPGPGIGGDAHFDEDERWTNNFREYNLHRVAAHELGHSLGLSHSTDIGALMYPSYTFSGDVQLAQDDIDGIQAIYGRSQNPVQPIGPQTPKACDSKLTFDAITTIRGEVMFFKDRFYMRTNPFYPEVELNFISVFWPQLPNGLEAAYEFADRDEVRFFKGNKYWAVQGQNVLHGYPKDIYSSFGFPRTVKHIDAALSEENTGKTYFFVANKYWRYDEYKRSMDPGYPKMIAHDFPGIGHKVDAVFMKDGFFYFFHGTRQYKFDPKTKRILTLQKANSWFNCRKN

[2] = molecular target: 72 kDa type IV collagenase (Homo sapiens, UniProt P08253); experiment: In vitro inhibition of matrix metalloprotease-2 (MMP-2)
Stromelysin-1 = Stromelysin-1 (Homo sapiens, UniProt P08254); experiment: In vitro inhibition of recombinant human matrix metalloprotease-3 (MMP-3)
Collagenase 3 = Collagenase 3 (Homo sapiens, UniProt P45452)
[3] = Pharmacokinetic parameters in rats following a single 5 mg/kg oral cassette gavage dose; assay type: ADME, organism-based; set-up: dose 5 mg/kg, route oral; details: rat, in vivo, read-out: AUC 0-infinity
In short: (§1)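 Cassette of 5–7 compounds given together as one oral gavage, 5 mg/kg per compound, methyl cellulose suspension, 3 fasted male Wistar rats (80-90 days old). Heparinized plasma taken by jugular cannula predose to 48 h. LC-MS/MS with LLOQ 10 ng/mL. Noncompartmental analysis of individual rats: Cmax/tmax as observed, t1/2 = 0.693/λz, trapezoidal AUC(0-tldc) extrapolated to infinity.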

[4] = Cmax in rat plasma after single 5 mg/kg oral cassette gavage dose; assay type: ADME, organism-based; set-up: dose 5 mg/kg, route oral; in short: as §1
[5] = Half life (t1/2) in rats following a single 5 mg/kg oral cassette gavage dose; assay type: ADME, organism-based; set-up: dose 5 mg/kg, route oral; details: rat, in vivo; in short: as §1
[6] = Concentration in rat plasma 24 hours after single 5 mg/kg oral cassette gavage dose; assay type: ADME, organism-based; set-up: dose 5 mg/kg, route oral; details: read-out: C24
[7] = Time to maximal concentration (tmax) in rats following a single 5 mg/kg oral cassette gavage dose; assay type: ADME, organism-based; set-up: dose 5 mg/kg, route oral; details: rat, in vivo; in short: as §1
[8] = AUC in rats following a single 5 mg/kg oral cassette gavage dose; assay type: ADME, organism-based; set-up: dose 5 mg/kg, route oral; details: rat, plasma, read-out: AUC 0-tldc; in short: as §1

Matrix metalloproteinase-9, sequence (P14780 whole entry): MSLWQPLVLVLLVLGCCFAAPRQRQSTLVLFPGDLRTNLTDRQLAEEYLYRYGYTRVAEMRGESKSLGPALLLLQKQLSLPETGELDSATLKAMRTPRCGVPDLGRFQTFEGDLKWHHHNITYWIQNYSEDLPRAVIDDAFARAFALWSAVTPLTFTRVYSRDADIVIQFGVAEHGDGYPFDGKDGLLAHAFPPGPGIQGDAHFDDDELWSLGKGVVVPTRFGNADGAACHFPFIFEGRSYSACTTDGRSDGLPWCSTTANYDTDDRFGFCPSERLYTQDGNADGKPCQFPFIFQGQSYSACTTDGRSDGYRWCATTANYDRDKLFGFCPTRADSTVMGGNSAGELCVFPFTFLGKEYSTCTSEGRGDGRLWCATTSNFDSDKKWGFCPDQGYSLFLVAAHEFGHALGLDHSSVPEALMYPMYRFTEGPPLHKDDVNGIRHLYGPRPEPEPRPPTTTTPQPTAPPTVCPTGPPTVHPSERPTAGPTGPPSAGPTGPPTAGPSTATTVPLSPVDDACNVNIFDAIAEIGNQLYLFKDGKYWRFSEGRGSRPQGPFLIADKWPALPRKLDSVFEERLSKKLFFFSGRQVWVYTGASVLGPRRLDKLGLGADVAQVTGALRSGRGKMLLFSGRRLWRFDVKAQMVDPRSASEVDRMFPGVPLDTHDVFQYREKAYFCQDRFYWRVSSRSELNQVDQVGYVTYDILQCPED
Stromelysin-1, sequence (P08254 whole entry): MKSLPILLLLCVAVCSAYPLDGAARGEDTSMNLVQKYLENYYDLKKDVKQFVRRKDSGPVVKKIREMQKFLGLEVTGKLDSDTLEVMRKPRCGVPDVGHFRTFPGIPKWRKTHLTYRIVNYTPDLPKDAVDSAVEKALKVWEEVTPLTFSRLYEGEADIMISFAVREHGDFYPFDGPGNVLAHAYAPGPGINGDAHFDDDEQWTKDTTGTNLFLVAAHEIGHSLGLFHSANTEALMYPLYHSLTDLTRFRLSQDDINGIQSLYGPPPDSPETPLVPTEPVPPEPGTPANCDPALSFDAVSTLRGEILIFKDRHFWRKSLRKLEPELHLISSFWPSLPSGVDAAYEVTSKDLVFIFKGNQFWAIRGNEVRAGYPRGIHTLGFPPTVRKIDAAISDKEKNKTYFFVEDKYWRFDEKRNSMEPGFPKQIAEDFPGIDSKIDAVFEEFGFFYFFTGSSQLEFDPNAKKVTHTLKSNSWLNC
72 kDa type IV collagenase, sequence (P08253 whole entry): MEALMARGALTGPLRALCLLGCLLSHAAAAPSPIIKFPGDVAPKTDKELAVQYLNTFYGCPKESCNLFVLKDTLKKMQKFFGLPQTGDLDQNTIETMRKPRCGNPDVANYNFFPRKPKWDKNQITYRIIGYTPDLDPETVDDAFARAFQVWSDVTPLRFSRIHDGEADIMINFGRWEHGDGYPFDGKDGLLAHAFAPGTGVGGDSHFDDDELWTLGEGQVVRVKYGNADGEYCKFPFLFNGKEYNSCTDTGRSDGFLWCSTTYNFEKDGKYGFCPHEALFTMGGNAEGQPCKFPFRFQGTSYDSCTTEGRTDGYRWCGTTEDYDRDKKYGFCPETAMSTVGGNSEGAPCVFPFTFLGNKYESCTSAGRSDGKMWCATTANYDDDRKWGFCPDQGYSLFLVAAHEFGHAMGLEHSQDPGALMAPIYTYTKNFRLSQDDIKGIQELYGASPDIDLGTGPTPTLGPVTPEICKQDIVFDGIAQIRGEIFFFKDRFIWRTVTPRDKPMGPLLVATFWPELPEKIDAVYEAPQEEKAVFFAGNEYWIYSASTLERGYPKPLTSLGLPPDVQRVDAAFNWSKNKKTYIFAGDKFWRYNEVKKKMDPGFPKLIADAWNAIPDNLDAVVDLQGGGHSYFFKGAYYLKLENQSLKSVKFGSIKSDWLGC

SMILES	IC50 [1]	IC50 (Matrilysin)	IC50 (Interstitial collagenase)	IC50 [2]	IC50 (Stromelysin-1)	IC50 (Collagenase 3)	AUC [3]	Cmax [4]	half-life [5]	concentration at 24 h [6]	Tmax [7]	AUC [8]
O=C(NCCCC[C@H](NS(=O)(=O)c1ccc(-c2ccc(Br)cc2)cc1)C(=O)O)OCc1ccccc1	10 µM	15 µM	40 µM	31 nM	28 nM	13 nM	–	–	–	–	–	–
O=C(O)C(CCSCc1ccccc1)NS(=O)(=O)c1ccc(-c2ccc(Br)cc2)cc1 (stereo not given)	10 µM	36 µM	56 µM	7 nM	22 nM	36 nM	132 µg·h/mL	11600 ng/mL	750 min	1530 ng/mL	1.33 h	119 µg·h/mL
CC(C)[C@H](NS(=O)(=O)c1ccc(-c2ccc(Cl)cc2)cc1)C(=O)O	16 µM	7.5 µM	6.5 µM	11 nM	9 nM	48 nM	427 µg·h/mL	8860 ng/mL	2050 min	4020 ng/mL	0.5 h	170 µg·h/mL
O=C(CCc1ccccc1)NCCC[C@H](NS(=O)(=O)c1ccc(-c2ccc(Br)cc2)cc1)C(=O)O	7.7 µM	6.8 µM	41 µM	8 nM	21 nM	7 nM	–	–	–	–	–	–
CC(C)[C@H](NS(=O)(=O)c1ccc(-c2ccc(F)cc2)cc1)C(=O)O	64 µM	4.8 µM	4.2 µM	39 nM	10 nM	43 nM	1020 µg·h/mL	18700 ng/mL	2730 min	11300 ng/mL	2.75 h	670 µg·h/mL
CC(C)[C@H](NS(=O)(=O)c1ccc(-c2ccc(C#N)cc2)cc1)C(=O)NO	100 µM	16 µM	29 µM	–	135 nM	–	–	–	–	–	–	–
CC(C)[C@H](NS(=O)(=O)c1ccc(-c2ccc(N)cc2)cc1)C(=O)O	20 µM	31 µM	–	–	36 nM	105 nM	–	–	–	–	–	–
CC(C)[C@@H](NS(=O)(=O)c1ccc(-c2ccc(Br)cc2)cc1)C(=O)O	1.5 µM	11 µM	–	–	–	–	1380 µg·h/mL	25600 ng/mL	2500 min	16300 ng/mL	4.5 h	924 µg·h/mL
O=C(CCc1ccccc1)NCCCC[C@H](NS(=O)(=O)c1ccc(-c2ccc(Br)cc2)cc1)C(=O)O	4.8 µM	8.6 µM	15 µM	–	10 nM	–	–	–	–	–	–	–
Cc1ccc(-c2ccc(S(=O)(=O)N[C@H](C(=O)O)C(C)C)cc2)cc1	3.9 µM	4.5 µM	2.2 µM	2 nM	3 nM	11 nM	2.37 µg·h/mL	3070 ng/mL	24.2 min	< 10 ng/mL	0.5 h	2.25 µg·h/mL
CC(C)[C@H](NS(=O)(=O)c1ccc(-c2ccccc2)cc1)C(=O)O	26 µM	71 µM	5.4 µM	40 nM	38 nM	62 nM	3.6 µg·h/mL	5180 ng/mL	201 min	39 ng/mL	0.5 h	12.1 µg·h/mL
CC(C)[C@H](NS(=O)(=O)c1ccc(-c2ccc(Br)cc2)cc1)C(=O)O	7.9 µM	7.2 µM	–	–	–	–	2820 µg·h/mL	42400 ng/mL	2620 min	22700 ng/mL	2 h	1400 µg·h/mL
CC(C)[C@H](NS(=O)(=O)c1ccc(-c2cccc(Br)c2)cc1)C(=O)O	–	–	–	535 nM	290 nM	710 nM	–	–	–	–	–	–
C[C@H](NS(=O)(=O)c1ccc(-c2ccc(Br)cc2)cc1)C(=O)O	9.5 µM	11 µM	–	12 nM	12 nM	10 nM	818 µg·h/mL	17200 ng/mL	1510 min	12900 ng/mL	10.5 h	584 µg·h/mL
O=C(O)[C@H](Cc1ccccc1)NS(=O)(=O)c1ccc(-c2ccc(Br)cc2)cc1	27 µM	100 µM	–	19 nM	20 nM	21 nM	465 µg·h/mL	10300 ng/mL	1780 min	6280 ng/mL	2.67 h	310 µg·h/mL
CC(C)[C@@H](NS(=O)(=O)c1ccc(Oc2ccccc2)cc1)C(=O)NO	0.003 µM	0.18 µM	–	1 nM	4 nM	2 nM	3.17 µg·h/mL	310 ng/mL	467 min	–	0.33 h	2.17 µg·h/mL
CC(C)[C@@H](NS(=O)(=O)c1ccc(-c2ccc(C#N)cc2)cc1)C(=O)NO	0.027 µM	0.24 µM	0.17 µM	–	5 nM	–	0.33 µg·h/mL	180 ng/mL	47.4 min	–	1 h	0.23 µg·h/mL
CC(C)[C@H](NS(=O)(=O)c1ccc(-c2ccc(Br)cc2)cc1)C(=O)NO	84 µM	78 µM	24 µM	450 nM	810 nM	650 nM	–	–	–	–	–	–
CC(C)C[C@H](NS(=O)(=O)c1ccc(-c2ccc(Br)cc2)cc1)C(=O)O	4.9 µM	3.1 µM	7 µM	9 nM	7 nM	5 nM	1210 µg·h/mL	30700 ng/mL	2510 min	12400 ng/mL	2.33 h	578 µg·h/mL
COc1ccc(-c2ccc(S(=O)(=O)N[C@H](C(=O)O)C(C)C)cc2)cc1	2.2 µM	7.2 µM	1.5 µM	3 nM	–	6 nM	2.98 µg·h/mL	4260 ng/mL	21.4 min	< 10 ng/mL	0.5 h	2.79 µg·h/mL
CC(C)[C@H](NS(=O)(=O)c1ccc(-c2ccc([N+](=O)[O-])cc2)cc1)C(=O)O	38 µM	5.6 µM	12 µM	–	15 nM	102 nM	586 µg·h/mL	23400 ng/mL	1170 min	8360 ng/mL	0.667 h	402 µg·h/mL
O=C(O)CNS(=O)(=O)c1ccc(-c2ccc(Br)cc2)cc1	6.7 µM	77 µM	50 µM	4 nM	10 nM	26 nM	316 µg·h/mL	9960 ng/mL	936 min	5670 ng/mL	8 h	276 µg·h/mL
CC(C)[C@H](NS(=O)(=O)c1ccc(-c2ccc(C=O)cc2)cc1)C(=O)O	17 µM	4.5 µM	3.2 µM	12 nM	8 nM	16 nM	–	–	–	–	–	–
O=C(O)C(CCS(=O)(=O)Cc1ccccc1)NS(=O)(=O)c1ccc(-c2ccc(Br)cc2)cc1 (stereo not given)	2.3 µM	15 µM	27 µM	2 nM	7 nM	12 nM	2.73 µg·h/mL	451 ng/mL	233 min	–	1.67 h	2.48 µg·h/mL
CC(C)[C@H](NS(=O)(=O)c1ccc(-c2ccc(C(F)(F)F)cc2)cc1)C(=O)O	20 µM	7.9 µM	4.2 µM	–	9 nM	23 nM	1110 µg·h/mL	18600 ng/mL	2270 min	11700 ng/mL	2.25 h	685 µg·h/mL
CC(C)[C@H](NS(=O)(=O)c1ccc(-c2cccc(F)c2)cc1)C(=O)O	65 µM	22 µM	8.6 µM	49 nM	17 nM	150 nM	–	–	–	–	–	–
